High-throughput results: PubChem, several laboratories
NR2E3 ag-1: activates human photoreceptor nuclear receptor NR2E3; Q9Y5X4; inhibition of corepressor binding, % at 4.78 µM; GST-NR2E3/biotin-RetCOR TR-FRET, 1536-well; 320,000 tested, 0.12% active;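 active = percent inhibition above the cutoff of mean plus 3 SD of all tested compounds, set per screening campaign, cut at about 20% in these data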
Target sequence (Q9Y5X4 whole entry, looked up): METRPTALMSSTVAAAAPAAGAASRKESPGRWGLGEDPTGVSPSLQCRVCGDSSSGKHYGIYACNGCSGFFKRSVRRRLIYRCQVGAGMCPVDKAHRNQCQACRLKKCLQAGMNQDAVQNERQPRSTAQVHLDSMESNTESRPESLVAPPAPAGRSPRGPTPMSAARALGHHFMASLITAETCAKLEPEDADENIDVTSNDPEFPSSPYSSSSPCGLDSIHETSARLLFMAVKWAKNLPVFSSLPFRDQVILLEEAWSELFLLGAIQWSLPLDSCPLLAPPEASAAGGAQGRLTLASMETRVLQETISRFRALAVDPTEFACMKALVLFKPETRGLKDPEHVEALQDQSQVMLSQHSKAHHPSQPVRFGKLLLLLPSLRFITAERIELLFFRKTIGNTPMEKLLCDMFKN
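Format: 1536-well format; test system: GST-NR2E3 and biotin-RetCOR proteins; read-out basis: percent inhibition of TR-FRET ratio; timing: 5 h incubation at 4 °C; detection: time-resolved FRET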
Rev-erbA mod: modulators of human Rev-erb alpha DNA binding; Rev-erbα–FITC-DNA binding, fluorescence polarization, 90 min; activity, % at 10 µM; 370,000 tested, 0.79% active; AID 1259318;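 active = activity above about 14%, limit read from the data; passing the limit was not always enough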
SKN-1 block: inhibitors of C. elegans SKN-1; C. elegans VP596 Pgst-4::GFP/RFP ratio, acrylamide-induced, 24 h; inhibition, % at 21.8 µM; AID 624304; 360,000 tested, 0.49% active;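 active = interference check ratio from 0.5 to 1.5 plus GFP to RFP signal ratio inhibition reaching or exceeding a fixed threshold, cut at about 30% in these data, passing the limit was not always enough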
NR2E3 ag-2: human photoreceptor-specific nuclear receptor agonism | Q9Y5X4 | CHO-S Gal4-NCOR/VP16-NR2E3 two-hybrid, luciferase | inhibition of corepressor binding, % at 3.98 µM | 360,000 tested, 0.35% active | AID 602229;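 active = inhibition above the mean of all tested compounds plus 3 SD, cut at about 70% in these data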;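 note: higher means lower luciferase signal from less NR2E3 corepressor binding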
MT1-MMP act inh: inhibitors of human MT1-MMP activation. P50281. HT1080 RFP-PRO-GFP cells, GFP/RFP ratio fluorescence, overnight; percent of plate control window, DMSO zero. GFP/RFP ratio change, % at 20 µM. 360,000 tested, 0.061% active;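 active = GFP/RFP ratio change of at least 30% with cell ATP level not reduced by more than half and red fluorescence within 50% of control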
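Test system: HT1080 cells expressing an RFP-PRO-GFP fluorescent reporter construct / Compound dosing: single-point 20 µM compound, 1% DMSO / Schedule: cells overnight before dosing, compound overnight, 37 °C, 5% CO2 / Evaluation: GFP/RFP fluorescence ratio / Control set: DMSO and RFP-L50D-GFP cell wells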
PG9 Ab binder: binds the HIV-1 gp120 antibody PG9 | TR-FRET gp120-PG9 antibody binding | inhibition, % at 6.7 µM | 360,000 tested, 0.43% active | AID 624416; in the data active = inhibition above about 8.5%
Rev-erbA confirm: confirmation of modulators of human Rev-erb alpha DNA binding. shares compounds with Rev-erbA mod. Rev-erb alpha FITC-DNA binding, fluorescence polarization, 90 min. activation, % at 25 µM. 3,000 tested, 61% active. AID 1259319;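 active = activation at or above a set limit, or at least 3 SD above the negative control mean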
RORg DNA counter: counter-screen for Rev-erb alpha modulators: RORgamma DNA binding | IC50, µM | purified RORgamma protein-FITC-DNA binding, fluorescence polarization | 910 tested, 8% active | shares compounds with Rev-erbA mod;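 active = Compounds whose fitted half-maximal concentration for disrupting protein-DNA binding is below 10 micromolar; the record names Rev-erb in its text, so the target is in doubt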
Numbers stand for hits; . = inactive; / = not tested or not shown. Most compounds without a hit are left out; they make up all but 1.9% or so of the library.

SMILES | NR2E3 ag-1 | Rev-erbA mod | SKN-1 block | NR2E3 ag-2 | MT1-MMP act inh | PG9 Ab binder | Rev-erbA confirm | others
CCOC(=O)Cn1c(-c2nonc2NC(=O)c2ccccc2F)nc2ccccc21 | . | 27 | . | . | . | . | .
CCCCOCC1CN(CCCC)S(=O)(=O)c2c(Oc3ccc(C)cc3)cccc2O1 (stereo unspecified) | / | . | / | / | / | . | /
COC(=O)C1=C(C)N(C)C(=NCc2ccccc2C(F)(F)F)NC1CCc1ccccc1 (stereo unspecified) | / | . | / | / | / | . | /
COc1ccc(OC)c(NC(=O)c2ccccc2N(Cc2ccccc2)C(=O)C(C)Cl)c1 (stereo unspecified) | / | . | / | / | / | / | /
Cn1c(-c2ccc(C#N)cc2)c(C#Cc2ccccc2)c2ccccc21 | / | . | . | . | . | . | /
COc1ccc(NC(=O)CN(C)CC(=O)Nc2sc3c(c2C(N)=O)CCC3)cc1 | . | . | . | . | . | . | /
O=C(NC1CC[C@@]23CCCN2C(=O)CCC[C@H]3C1)c1ccccc1 (stereo partly specified) | / | . | / | / | / | / | /
O=C(NCCc1ccccc1)OCc1cn(-c2c(F)cccc2F)nn1 | / | . | / | / | / | / | /
CNc1nc2c(-c3ccc(Cl)cc3)nnn2c2ccccc12 | . | 18.1 | . | . | . | . | .
O=C(Nc1nccs1)c1c(O)c2cccc3c2n(c1=O)CCC3 | . | 36.5 | / | / | / | . | 29.7
CCOc1cccc2cc(C(N)=O)c(=NCc3ccccc3)oc12 | . | 47.5 | . | . | . | . | 17.2
COC(=O)c1ccc2c(=O)[nH]c(COC(=O)CCC(=O)c3ccc(Cl)cc3)nc2c1 | . | 20 | . | . | . | . | .
CN1CCN(CC(=O)Nc2sc3c(c2C(=O)Nc2ccccc2)CCCC3)CC1 | . | . | . | . | . | . | /
O=C(O)c1ccccc1-c1ccccc1C(=O)Nc1nc2ccccc2s1 | . | . | . | . | . | . | /
COc1ccc(N2CCN(c3oc(-c4ccc(OC)c(OC)c4)nc3C#N)CC2)cc1 | . | 58 | . | . | . | . | .
CN(CCOC(=O)CSc1ccccc1)C1CN(Cc2cn(Cc3ccccc3F)nn2)S(=O)(=O)C1 (stereo unspecified) | / | . | / | / | / | / | /
CCCCCCC12C(=Cc3cc4c(cc31)OCCO4)c1cc(OC)c(OC)cc1C(CC(=O)NCc1ccccc1)N2C(=O)OC (stereo unspecified) | / | . | / | / | / | . | /
CCOc1cccc(C=NNc2nc(=O)cc(C(=O)OC)s2)c1O | / | . | / | / | / | . | /
C=CCO[C@H]1CN(C(=O)OC)[C@@H](c2ccccc2Br)C[C@H]1OCC=C | / | . | / | / | / | . | /
Cc1ccc(OCC(=O)Nc2ccc(O)c(-c3nc4ccccc4o3)c2)cc1 | . | 103 | . | . | . | . | 38 | RORg DNA counter=.
Cc1ccccc1C(=O)N[C@@H](Cc1cccnc1)C(=O)N1CCC[C@H]1C(=O)NC1CCCC1 | / | . | / | / | / | . | /
CC1=NN(c2ccccc2)C(=O)/C1=C\C=C1\N(C)c2ccccc2C1(C)C | . | 49 | 38 | . | . | . | 54 | RORg DNA counter=.
COc1ccccc1Cc1c(-c2cccc(Cl)c2)nc2c(C)cc(Br)cn12 | / | 22 | . | . | . | . | 11
CCOC(=O)c1c(C)nc2sc3c(=O)[nH]cnc3c2c1-c1ccc(OC)cc1 | . | . | . | . | . | . | /
COc1ccc(-c2ccc(-c3noc(-c4ccccc4C)n3)c(OC)n2)cc1 | . | 40.0 | . | . | . | . | .
SMILES | NR2E3 ag-1 | Rev-erbA mod | SKN-1 block | NR2E3 ag-2 | MT1-MMP act inh | PG9 Ab binder | Rev-erbA confirm | others
O=[N+]([O-])c1cccc(COc2ccc(CO)cc2)c1 | / | . | / | / | / | . | /
CCCCCCN1C=CC(=C/C=C(\C#N)C(=O)OCC)C=C1 | . | 58 | . | . | . | . | 30
Cc1cc(Br)c2nc(-c3cccc(Br)c3)c(Cc3cccc(Cl)c3)n2c1 | / | 18 | / | / | / | . | .
CC(C)(C)NC(=O)CN(C(=O)CCC(=O)Nc1nccs1)c1ccccc1F | / | . | . | . | . | . | /
CCCc1cc(=O)oc2cc(C)cc(OC(C)C(=O)NCc3ccncc3)c12 (stereo unspecified) | . | 23.4 | . | . | . | . | 21.2
O=C(c1ccc(F)c(F)c1)N1CCC(Oc2cccnc2)CC1 | / | . | / | / | / | / | /
Cc1ccc(/C=N/c2sc(Cc3ccccc3)c(C)c2C(N)=O)o1 | . | 29.5 | . | . | . | . | .
CC(C)C[C@H]1COc2cc(Br)ccc2S(=O)(=O)N1Cc1cn(Cc2ccc(Cl)cc2)nn1 | / | . | / | / | / | / | /
COc1ccc(-c2nc3c(c(=O)c4ccccc4n3C)c(=O)n2Cc2ccccc2)cc1 | . | 48.4 | . | . | . | . | 50.1 | RORg DNA counter=.
Cc1ccc(OCCC(=O)OCC(=O)NC(=O)NCc2ccccc2)cc1 | . | 17 | . | . | . | . | .
CN(Cc1ccccc1)C(=O)c1nc[nH]c1C(=O)N1CCc2ccccc2C1 | . | . | . | . | . | . | /
COc1ccc(-c2ccc(-c3noc(-c4ccccc4OC)n3)c(OC)n2)cc1 | . | 37.0 | . | . | . | . | .
COc1ccc(C2CC(=O)C(c3cccc(C)c3)=CN2Cc2ccccc2)cc1 (stereo unspecified) | / | . | / | / | / | . | /
CN(C)c1ccc(C=Cc2nccc3ccccc23)cc1 | / | 303 | . | . | . | . | 346 | RORg DNA counter=.
COc1ccc(CNC(=O)CSc2nnnn2C)cc1OC | . | 31.5 | . | . | . | . | .
Cc1ccc(CSc2nnc(-c3ccccc3)n2Cc2ccco2)cc1 | / | . | / | / | / | / | /
N#C/C(=N/Nc1ccc([N+](=O)[O-])cc1)C(=N)N1CCCCC1 | / | 28 | . | . | . | . | 20
O=C(c1ccc(OC2CCN(Cc3ccccc3O)CC2)cc1)N1CCCCC1 | . | 36 | . | . | . | . | .
CCCCC(=O)O[C@]1(C(=O)CO)CCC2C3CCC4=CC(=O)CC[C@]4(C)C3[C@@H](O)C[C@@]21C (stereo partly specified) | / | . | / | / | / | / | /
Cc1cc(C)nc(NC(=S)Nc2cccc(Cl)c2Cl)c1 | . | 63 | . | . | . | . | .
COc1ccc(-c2c(-c3ccc(OC)c(F)c3)c3ccccc3n2C)cc1 | / | . | . | . | . | . | /
COc1ccc(-n2c(COc3ccc(Cl)cc3)nnc2SCC(=O)c2ccc(-c3ccccc3)cc2)cc1 | / | 22 | / | / | / | / | .
COc1cc(SC)ccc1C(=O)Nc1ccc(Cl)cn1 | . | 18 | 35 | . | . | . | 34 | RORg DNA counter=.
Cc1cc2cc(C)c(NCCNC(=O)c3cccs3)nc2cc1C | . | 21.1 | . | . | . | . | .
